{"source": "ChEMBL document CHEMBL3856209", "about": "“Novel pyrazolopyridine derivatives as potential angiogenesis inhibitors: Synthesis, biological evaluation and transcriptome-based mechanistic analysis” (Eur J Med Chem, 2016)", "key": {"HUVEC [1]": {"system": "HUVEC", "experiment": "Effect on MAP1B gene expression in serum-starved HUVEC after 6 hrs by microarray analysis relative to control", "format": "functional, Homo sapiens", "procedure,_shortened": "(§1)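 Serum-starved confluent HUVEC (pooled from 3–5 donors, passage ≤4) were treated with 2 μM compound or vehicle in 2.5% FBS for 6 h or 24 h, and total RNA was isolated. Hybridization was on Illumina Human-HT12. Data were processed with bgAdjust, vst and rsn normalization. Changes versus DMSO were called by moderated paired t-test at p < 0.05 and |log2 fold change| > 0.5.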"}, "HUVEC [2]": {"system": "HUVEC", "experiment": "Effect on ZWINT gene expression in serum-starved HUVEC after 24 hrs by microarray analysis relative to control", "format": "functional, Homo sapiens", "procedure,_shortened": "(§2)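 Confluent serum-starved HUVEC (primary, pooled from 3–5 donors, passage ≤4) treated with 2 μM compound or DMSO vehicle in 2.5% FBS for 6 h or 24 h. Total RNA hybridized to Illumina Human-HT12 arrays, background-corrected, vst-transformed and rsn-normalized. Differential expression versus DMSO by moderated paired t-test (p < 0.05, |log2 fold change| > 0.5).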"}, "HUVEC [3]": {"system": "HUVEC", "experiment": "Effect on ITGA2 gene expression in serum-starved HUVEC after 6 hrs by microarray analysis relative to control", "format": "functional, Homo sapiens", "procedure,_shortened": "(§3)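 Confluent, serum-starved HUVEC (pooled from 3–5 donors, passage ≤4) treated with 2 μM compound or vehicle with 2.5% FBS for 6 h or 24 h. Total RNA hybridized to Illumina Human-HT12 arrays. Data were background-corrected, vst-transformed and rsn-normalized. Hits called by moderated paired t-test versus DMSO-treated cells, p < 0.05 and log2 fold change >|0.5|.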"}, "HUVEC [4]": {"system": "HUVEC", "experiment": "Effect on SIVA1 gene expression in serum-starved HUVEC after 6 hrs by microarray analysis relative to control", "format": "functional, Homo sapiens"}, "HUVEC [5]": {"system": "HUVEC", "experiment": "Effect on SIVA1 gene expression in serum-starved HUVEC after 24 hrs by microarray analysis relative to control", "format": "functional, Homo sapiens"}, "HUVEC [6]": {"system": "HUVEC", "experiment": "Effect on SLC30A7 gene expression in serum-starved HUVEC after 6 hrs by microarray analysis relative to control", "format": "functional, Homo sapiens"}, "HUVEC [7]": {"system": "HUVEC", "experiment": "Effect on ZAK gene expression in serum-starved HUVEC after 24 hrs by microarray analysis relative to control", "format": "functional, Homo sapiens"}, "HUVEC [8]": {"system": "HUVEC", "experiment": "Effect on ACLY gene expression in serum-starved HUVEC after 6 hrs by microarray analysis relative to control", "format": "functional, Homo sapiens", "procedure,_shortened": "(§4)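 Serum-starved confluent HUVEC treated with 2 μM compound or DMSO in 2.5% FBS for 6 h or 24 h; RNA hybridized to Illumina Human-HT12 arrays. Data background-corrected, vst-transformed and rsn-normalized. Differential probes called by moderated paired t-test (limma) at p < 0.05 and log2 fold change >|0.5| vs DMSO.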"}, "HUVEC [9]": {"system": "HUVEC", "experiment": "Effect on ANGPT2 gene expression in serum-starved HUVEC after 6 hrs by microarray analysis relative to control", "format": "functional, Homo sapiens", "procedure,_shortened": "as §4"}, "HUVEC [10]": {"system": "HUVEC", "experiment": "Effect on ATP1B1 gene expression in serum-starved HUVEC after 6 hrs by microarray analysis relative to control", "format": "functional, Homo sapiens", "procedure,_shortened": "as §4"}, "HUVEC [11]": {"system": "HUVEC", "experiment": "Effect on CYBA gene expression in serum-starved HUVEC after 6 hrs by microarray analysis relative to control", "format": "functional, Homo sapiens", "procedure,_shortened": "as §2"}, "HUVEC [12]": {"system": "HUVEC", "experiment": "Effect on FAM212A gene expression in serum-starved HUVEC after 6 hrs by microarray analysis relative to control", "format": "functional, Homo sapiens", "procedure,_shortened": "as §2"}, "HUVEC [13]": {"system": "HUVEC", "experiment": "Effect on FAM213A gene expression in serum-starved HUVEC after 6 hrs by microarray analysis relative to control", "format": "functional, Homo sapiens", "procedure,_shortened": "as §2"}, "HUVEC [14]": {"system": "HUVEC", "experiment": "Effect on GPR116 gene expression in serum-starved HUVEC after 6 hrs by microarray analysis relative to control", "format": "functional, Homo sapiens", "procedure,_shortened": "as §3"}, "HUVEC [15]": {"system": "HUVEC", "experiment": "Effect on HECW2 gene expression in serum-starved HUVEC after 6 hrs by microarray analysis relative to control", "format": "functional, Homo sapiens", "procedure,_shortened": "as §3"}, "HUVEC [16]": {"system": "HUVEC", "experiment": "Effect on HLA-DPA1 gene expression in serum-starved HUVEC after 6 hrs by microarray analysis relative to control", "format": "functional, Homo sapiens", "procedure,_shortened": "as §3"}, "HUVEC [17]": {"system": "HUVEC", "experiment": "Effect on HLA-DRB4 gene expression in serum-starved HUVEC after 6 hrs by microarray analysis relative to control", "format": "functional, Homo sapiens", "procedure,_shortened": "as §3"}, "HUVEC [18]": {"system": "HUVEC", "experiment": "Effect on KCNAB1 gene expression in serum-starved HUVEC after 6 hrs by microarray analysis relative to control", "format": "functional, Homo sapiens", "procedure,_shortened": "as §3"}, "HUVEC [19]": {"system": "HUVEC", "experiment": "Effect on NR2F1 gene expression in serum-starved HUVEC after 6 hrs by microarray analysis relative to control", "format": "functional, Homo sapiens", "procedure,_shortened": "as §1"}, "HUVEC [20]": {"system": "HUVEC", "experiment": "Effect on TYMS gene expression in serum-starved HUVEC after 6 hrs by microarray analysis relative to control", "format": "functional, Homo sapiens"}, "HUVEC [21]": {"system": "HUVEC", "experiment": "Effect on VCAM1 gene expression in serum-starved HUVEC after 6 hrs by microarray analysis relative to control", "format": "functional, Homo sapiens"}, "HUVEC [22]": {"system": "HUVEC", "experiment": "Effect on YES1 gene expression in serum-starved HUVEC after 6 hrs by microarray analysis relative to control", "format": "functional, Homo sapiens"}, "HUVEC [23]": {"system": "HUVEC", "experiment": "Effect on ZMAT3 gene expression in serum-starved HUVEC after 6 hrs by microarray analysis relative to control", "format": "functional, Homo sapiens"}, "HUVEC [24]": {"system": "HUVEC", "experiment": "Effect on ACAT2 gene expression in serum-starved HUVEC after 24 hrs by microarray analysis relative to control", "format": "functional, Homo sapiens", "procedure,_shortened": "as §4"}, "HUVEC [25]": {"system": "HUVEC", "experiment": "Effect on CD34 gene expression in serum-starved HUVEC after 24 hrs by microarray analysis relative to control", "format": "functional, Homo sapiens", "procedure,_shortened": "as §2"}, "HUVEC [26]": {"system": "HUVEC", "experiment": "Effect on FAM212A gene expression in serum-starved HUVEC after 24 hrs by microarray analysis relative to control", "format": "functional, Homo sapiens", "procedure,_shortened": "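Serum-starved confluent HUVEC (primary, pooled from 3–5 donors, passage ≤4) treated with 2 μM test compound or DMSO vehicle (working dilutions ≤0.1% v/v) in presence of 2.5% FBS for 6 h or 24 h; total RNA hybridized to Illumina Human-HT12 arrays; background correction, vst, rsn normalization; moderated paired t-test versus DMSO, thresholds p < 0.05 and log2 fold change >|0.5|.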"}, "HUVEC [27]": {"system": "HUVEC", "experiment": "Effect on FDPS gene expression in serum-starved HUVEC after 24 hrs by microarray analysis relative to control", "format": "functional, Homo sapiens", "procedure,_shortened": "as §3"}, "HUVEC [28]": {"system": "HUVEC", "experiment": "Effect on HLA-DRB4 gene expression in serum-starved HUVEC after 24 hrs by microarray analysis relative to control", "format": "functional, Homo sapiens"}, "HUVEC [29]": {"system": "HUVEC", "experiment": "Effect on MVD gene expression in serum-starved HUVEC after 24 hrs by microarray analysis relative to control", "format": "functional, Homo sapiens", "procedure,_shortened": "as §1"}, "HUVEC [30]": {"system": "HUVEC", "experiment": "Effect on NEDD9 gene expression in serum-starved HUVEC after 24 hrs by microarray analysis relative to control", "format": "functional, Homo sapiens", "procedure,_shortened": "as §1"}, "HUVEC [31]": {"system": "HUVEC", "experiment": "Effect on RDH11 gene expression in serum-starved HUVEC after 24 hrs by microarray analysis relative to control", "format": "functional, Homo sapiens"}, "HUVEC [32]": {"system": "HUVEC", "experiment": "Effect on SERPINB2 gene expression in serum-starved HUVEC after 24 hrs by microarray analysis relative to control", "format": "functional, Homo sapiens"}, "[33]": {"experiment": "Upregulation of INSIG1 gene expression in serum-starved HUVEC at 2 uM after 24 hrs by qRT-PCR analysis", "format": "functional, cell-based", "conditions": "Homo sapiens"}, "[34]": {"experiment": "Downregulation of UBE2C gene expression in serum-starved HUVEC at 2 uM after 24 hrs by qRT-PCR analysis", "format": "functional, cell-based", "conditions": "Homo sapiens", "procedure,_shortened": "(§5)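 Serum-starved confluent HUVEC treated with 2 μM compound or vehicle in 2.5% FBS for 24 h. Total RNA isolated and qRT-PCR run in triplicate (95 °C 5 min; 40 cycles of 95 °C 5 s, 58 °C 20 s, 72 °C 5 s), normalized to RPS18S. Fold change vs control, n = 3.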"}, "[35]": {"experiment": "Downregulation of CCNB2 gene expression in serum-starved HUVEC at 2 uM after 24 hrs by qRT-PCR analysis", "format": "functional, cell-based", "conditions": "Homo sapiens", "procedure,_shortened": "as §5"}}, "note": "Active and inactive are the calls of the source.", "data": [{"compound": "COc1ccc(Cn2nc(-c3ccccc3)c3cc(Cl)nc(N4CCNCC4)c32)cc1", "values": [{"measurement": "fold change (FC)", "setting": "HUVEC [1]", "result": 0.5859}, {"measurement": "log2FC", "setting": "HUVEC [2]", "result": -0.5572}, {"measurement": "log2FC", "setting": "HUVEC [3]", "result": 0.5417}, {"measurement": "log2FC", "setting": "HUVEC [4]", "result": -0.2087}, {"measurement": "log2FC", "setting": "HUVEC [5]", "result": -0.5225}, {"measurement": "log2FC", "setting": "HUVEC [6]", "result": 0.512}, {"measurement": "log2FC", "setting": "HUVEC [7]", "result": 0.0198}]}, {"compound": "COc1ccc(Cn2nc(-c3ccccc3)c3cc(Nc4ccc(N5CCN(C)CC5)cc4)nc(N4CCN(C)CC4)c32)cc1", "values": [{"measurement": "fold change (FC)", "setting": "HUVEC [8]", "result": 0.4312}, {"measurement": "fold change (FC)", "setting": "HUVEC [9]", "result": 0.2528}, {"measurement": "fold change (FC)", "setting": "HUVEC [10]", "result": 0.237}, {"measurement": "fold change (FC)", "setting": "HUVEC [11]", "result": 0.1437}, {"measurement": "fold change (FC)", "setting": "HUVEC [12]", "result": 0.129}, {"measurement": "fold change (FC)", "setting": "HUVEC [13]", "result": -0.0934}, {"measurement": "fold change (FC)", "setting": "HUVEC [14]", "result": 0.1625}, {"measurement": "fold change (FC)", "setting": "HUVEC [15]", "result": 0.4559}, {"measurement": "fold change (FC)", "setting": "HUVEC [16]", "result": 0.6583}, {"measurement": "fold change (FC)", "setting": "HUVEC [17]", "result": 0.3506}, {"measurement": "fold change (FC)", "setting": "HUVEC [18]", "result": 0.0717}, {"measurement": "log2FC", "setting": "HUVEC [19]", "result": -0.2125}, {"measurement": "log2FC", "setting": "HUVEC [20]", "result": -0.1879}, {"measurement": "log2FC", "setting": "HUVEC [21]", "result": 0.1271}, {"measurement": "log2FC", "setting": "HUVEC [22]", "result": 0.3231}, {"measurement": "log2FC", "setting": "HUVEC [23]", "result": 0.5844}, {"measurement": "log2FC", "setting": "HUVEC [24]", "result": 1.8135}, {"measurement": "fold change (FC)", "setting": "HUVEC [25]", "result": 0.5547}, {"measurement": "fold change (FC)", "setting": "HUVEC [26]", "result": 0.5468}, {"measurement": "log2FC", "setting": "HUVEC [27]", "result": 0.8398}, {"measurement": "log2FC", "setting": "HUVEC [28]", "result": -0.7509}, {"measurement": "log2FC", "setting": "HUVEC [29]", "result": 1.3802}, {"measurement": "log2FC", "setting": "HUVEC [30]", "result": 0.6094}, {"measurement": "log2FC", "setting": "HUVEC [31]", "result": 0.6682}, {"measurement": "log2FC", "setting": "HUVEC [32]", "result": -0.6601}, {"measurement": "Activity", "setting": "[33]", "result": "Active"}, {"measurement": "Activity", "setting": "[34]", "result": "Active"}, {"measurement": "Activity", "setting": "[35]", "result": "Active"}]}]}
